# Screening data from PubChem BioAssay.
# This is a sample that favours compounds with a hit; in the whole collection about 12% have one here.
# Dynein transport: inhibitors of GR-EGFP nuclear translocation, primary screen, dynein cargo transport inhibitor project, imaging, high-content, 3617.4 mouse cells; test concentration mostly 20 µM; stimulated with dexamethasone, 1 µM; hits give low values; AID 1381, 2008; z-score, hits read low; 0.47% of 220,000 active;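 active = plate z-score of nuclear minus cytoplasmic receptor signal below a set negative limit, without overly bright fluorescence or cell loss, cut at about -3.5 in these data, passing the limit was not always enough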;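 note: z-score of nuclear minus cytoplasmic ring GR-EGFP intensity difference per well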
#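 Schedule: 48 h induction, then 1 h compound, then 30 min agonist, 37 °C. Buffer or medium: tetracycline-free induction medium containing charcoal-stripped FBS. Reagent: 1.0 µM final dexamethasone stimulus. Evaluation: nuclear versus cytoplasmic GR-EGFP signal, averaged per well. Signal: high-content fluorescence imaging after fixation.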
# bCat nuc transl: modulators of beta-catenin nuclear translocation, primary screen, imaging, HeLa cells, immunofluorescence, high-content; nuclear translocation activity, % at 5 µM; 0.3% of 190,000 active;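 active = nuclear translocation activity above 50% at 5 µM, with a well cell count of 50 or more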;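 note: per-cell ratio of nuclear to cytoplasmic median beta-catenin stain intensity; plate controls were DMSO negative control for no effect and GSK-3 inhibitor IX positive control for full effect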
#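 Read-out: Nuclear/cytoplasmic beta-catenin signal ratio, % activation | Assay system: Human HeLa cell line | Times: 24 h compound exposure at 37°C, 5% CO2 | Signal: Fluorescence imaging of beta-catenin antibody stain plus DAPI | Dosing: 5 µM primary, 0.02–20 µM confirmation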
# CHOP inhibitor: inhibitors of CHOP promoter induction, primary screen, cell-based, unfolded protein response, luciferase reporter; CHO-K1 CHOP-promoter luciferase, tunicamycin-induced, 15-18 h; inhibition, % at 10 µM; 3.8% of 220,000 active;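 active = compounds that reduced the stress-induced luciferase reporter signal by more than about 70% of percent inhibition, limit read from the data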;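 note: 0% = tunicamycin plus vehicle and 100% = wells without tunicamycin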
# Lmaj promast: Leishmania major promastigote growth inhibition, primary screen; Leishmania major promastigotes, resazurin fluorescence viability; 9% of 200,000 active; AID 1063, 2008; inhibition, % at 10 µM; in the data active = inhibition above about 50%;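 note: promastigotes grown with compound for 44 hours at 28 °C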
# Autophagy HCS: autophagy modulators in MEF cells, primary screen, imaging, high-content, MEF GFP-LC3; calls only at 10 µM (by protocol); 0.98% of 190,000 active; MEF GFP-LC3 puncta imaging; test concentration mostly 10 µM;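 active = percentage of spot-positive cells more than 3 SD above its plate mean, without a fluorescence outlier flag or 80% toxicity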;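 note: spot-positive cell cutoff set from DMSO-treated cells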
# MT stabilize HCS: microtubule stabilizers in HeLa cells, primary screen, imaging, high-content imaging; % tubulin-high responders, % at 10 µM; AID 2205, 2009; 0.83% of 200,000 active; HeLa tubulin immunostaining HCS, 24 h; share of cells brighter than vehicle mean+2SD;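 active = plate Z-score above 3 for both tubulin-high and condensed-nucleus cell shares, with cell loss under 80%, at 10 µM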;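 note: anti alpha tubulin signal scored within the nucleus-defined area of each cell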
# Numbers without * were called inactive; i = inactive; · = not tested or not shown; + = active, no number.
SMILES,Dynein transport,bCat nuc transl,CHOP inhibitor,Lmaj promast,Autophagy HCS,MT stabilize HCS
Cc1onc(-c2c(F)cccc2Cl)c1C(=O)OCC(=O)NC1CC1,-0.0357,-2.6,3.0,-10.3,i,2.6
COc1ccc(NC(=O)c2cc(-c3ccccc3)oc2C)cc1,-0.878,·,64.4,55.8*,i,2.1
COc1ccccc1NC(=O)Nc1nn(C)c2cccc(OC)c12,0.0411,-3.3,-1.4,·,·,·
Nc1cc(=O)[nH]c(SCc2nnnn2-c2ccc(Cl)cc2)n1,0.124,-1.1,-5.4,-6.1,i,4.5
Cc1c(C(=O)OCc2ccccc2)[nH]c2c1C(=O)CC(c1ccco1)C2 (centres undefined),-1.78,119.8*,·,-0.2,i,6.8
Cc1[nH]n(C2=NCCS2)c(=O)c1N=Nc1ccccc1,-0.856,0.3,14.9,79.6*,i,3.3
O=S(=O)(c1ccc2ccccc2c1)N(CC(O)CN1CCOCC1)c1ccccc1 (centres undefined),-0.656,3.6,-38.7,16.4,i,3.7
Cc1ccc(C(=O)N2CCN(c3cnn(C)c(=O)c3Cl)CC2)cc1,1.79,-0.9,-3.8,4.6,i,4.6
O=C(Nc1nncs1)c1cccnc1Cl,1.59,-4.0,14.5,-0.5,i,1.9
O=C(N/N=C/C1=C(N2CCOCC2)C(=C\c2ccccc2)/CC1)Nc1ccccc1,0.272,3.4,82.2*,6.3,i,3.9
COc1ccc(NC(=O)c2c(F)cccc2F)cc1S(=O)(=O)Nc1ccc(Br)cc1,1.47,2.6,2.4,52.0*,i,2.2
CCOC(=O)c1ccc(NC(=O)Nc2ccc(OC)c(OC)c2)cc1,0.201,-0.6,12.5,57.7*,i,5.7
O=C(c1cccc(N2C(=O)C3CC=CCC3C2=O)c1)N1CCN(c2ccccc2)CC1 (centres undefined),-0.697,-9.4,-13.6,-6.1,i,4.1
Nc1ncc(-n2cncn2)c(-c2ccc(Cl)cc2)n1,0.948,1.1,6.2,-2.2,i,3.2
CCCNC(=O)c1cc2c(C(F)(F)F)nn(C)c2s1,-0.0207,-1.2,-5.3,2.9,i,2.8
COc1ccc2nc(NC(=O)CSc3nc4ccccc4o3)sc2c1,-1.34,-5.3,71.9*,-3.8,i,1.1
CCOC(=O)CNC(=O)C1CCCN(c2ncccn2)C1 (centres undefined),0.0392,-6.7,20.9,-3.8,i,1.9
COc1cc(S(=O)(=O)Nc2ccc(C)cc2)ccc1N=Cc1c(C)c(C#N)c(=O)n(C)c1O,0.97,-2.1,74.2*,-1.9,i,1.8
Cc1ccc(C(=O)CSC2=C(C#N)C(c3ccco3)C3=C(CCCC3=O)N2)cc1 (centres undefined),-0.522,129.7*,-14.4,25.7,i,20.4*
COCCNCCCOc1ccc(Cl)cc1Br,-0.825,-0.4,49.5,65.0*,i,3.1
C(=N\N1CCN(Cc2cccc3ccccc23)CC1)/c1ccco1,1.96,·,35.1,1.9,+,2.4
C=CCN1C2CCCC1CC(NC(=S)Nc1ccc(Cl)cc1)C2 (centres undefined),-0.445,-0.1,9.4,96.1*,i,2.7
O=c1[nH]c(/C(Cl)=C/c2cccc(C(F)(F)F)c2)nc2cc(Cl)ccc12,0.188,-1.1,28.9,-1.4,i,3.0
CCNc1nc(=S)nc(NCc2ccccc2)[nH]1,-0.96,-2.5,12.7,-7.1,i,3.1
CC1CCCN(C(=S)Nc2ccc3nc4n(c(=O)c3c2)CCCCC4)C1 (centres undefined),0.107,-0.9,1.3,1.2,i,5.3
SMILES,Dynein transport,bCat nuc transl,CHOP inhibitor,Lmaj promast,Autophagy HCS,MT stabilize HCS
CCOc1ccc2c(c1)/C(=C(\C(Cl)=C(Cl)Cl)[N+](=O)[O-])N2,0.263,-0.8,-11.4,1.4,i,3.1
CC(C)=CCCC(C)CN1CCC(N2CCC(C(=O)N3CCCC3)CC2)CC1 (centres undefined),-0.428,-2.5,22.2,73.4*,i,1.9
Cc1cccc(C(=O)N2CCC(Cc3ccccc3)CC2)c1[N+](=O)[O-],-0.0975,-0.1,56.4,52.6*,i,1.7
CCCN1C(=O)c2[nH]nc(-c3cc(Cl)c(C)cc3O)c2C1c1ccc(O)c(OC)c1 (centres undefined),0.919,0.8,-2.9,·,·,·
O=Nc1c(O)n(Cc2cccc(Cl)c2)c2ccccc12,-0.492,-1.6,73.4*,-2.9,i,1.0
O=C(C1CCN(Cc2ccc(F)cc2)CC1)N1CCN(C/C=C/c2ccccc2)CC1,-0.572,0.5,7.8,72.9*,i,4.2
O=C(CSc1nnc(CNc2ccc(F)cc2)n1-c1ccccc1)N1CCOCC1,0.533,-2.1,9.6,-0.3,i,2.1
Cc1ccc(Nc2nc(=O)c3cc([N+](=O)[O-])ccc3s2)cc1,0.465,0.7,93.3*,·,·,·
COc1ccc(CN2CCN(C(=O)c3ccco3)CC2)cc1OCc1ccccc1,-1.07,-1.4,10.5,87.3*,i,6.1
O=C(O)CN(c1cccc(C(F)(F)F)c1)S(=O)(=O)c1ccccc1,-0.301,0.5,-2.7,-6.5,i,1.6
CN(C)CCNC(=O)c1cc2c(s1)-c1ccccc1OC2,-0.724,·,20.4,91.3*,i,1.7
N#Cc1cc(Oc2ccccc2)c(-n2nnc3ccccc32)cc1C#N,0.203,-0.3,-17.0,-3.5,i,3.6
CCc1ccc(S(=O)(=O)ON2C(=O)c3ccccc3C2=O)cc1,-3.22,-2.1,95.1*,-5.4,i,5.6
CC12C(=O)N(c3cccc(OC(=O)c4ccco4)c3)C(=O)C1C1c3ccccc3C2c2ccccc21 (centres undefined),-0.266,·,52.4,19.8,i,1.5
NCCc1nnc(SCc2c(Cl)cccc2Cl)o1,-0.229,0.8,18.2,·,·,·
CCC(CC)C(=O)Nc1cccc(C(=O)Nc2ccc(S(N)(=O)=O)cc2)c1,0.341,-3.7,13.6,3.1,i,4.2
COc1cc(NC(=O)COc2ccc(Cl)cc2)ccc1-c1cc2ccccc2oc1=O,-0.604,-1.1,26.0,62.5*,i,23.7*
O=C(O)CCCCNS(=O)(=O)/C=C/c1ccccc1,0.0295,-4.9,22.3,-10.0,i,4.3
CC(=O)NCCCC(=O)NNC1CC(=O)N(c2cccc(Cl)c2)C1=O (centres undefined),-0.154,0.8,-9.7,·,·,·
Oc1ccc(N=Nc2nc(-c3ccccc3)c(-c3ccccc3)[nH]2)cc1,-0.666,·,92.5*,96.1*,i,3.9
